Test results published in ChEMBL document CHEMBL2390903, “Anti-tubercular agents. Part 7: a new class of diarylpyrrole-oxazolidinone conjugates as antimycobacterial agents” (Eur J Med Chem, 2013).
Values after ≈ are worked out from the molar mass of the structure shown.

Tests used:
[1] = Cytotoxicity against mouse J744 cells assessed as growth inhibition after 24 hrs by MTT assay; assay type: cell-based; conditions: J744, 24 h
Summary of the method: (§1)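 Mouse J-774 macrophages exposed to test material (40) in RPMI with 10% FCS for 24 h at 37 °C under CO2. MTT then added with a further 3 h incubation. Formazan absorbance read at […]. Percent cytotoxicity calculated relative to untreated cells.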

[2] = Selectivity index, ratio of IC50 for mouse J744 cells to MIC for Mycobacterium tuberculosis H37Rv; assay type: functional
[3] = Cytotoxicity against mouse J744 cells assessed as growth inhibition at 40 ug/mL after 24 hrs by MTT assay relative to control; assay type: cell-based; conditions: read-out: GI; summary of the method: as §1
[4] = system: Mycobacterium tuberculosis; experiment: Antitubercular activity against Mycobacterium tuberculosis H37Rv assessed as growth inhibition after 2 to 3 weeks by broth microdilution method; assay type: functional
Summary of the method: (§2)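 Primary screen of all compounds against H37Rv at a single concentration in triplicate by microplate dilution. Actives then went to MIC determination by broth microdilution against H37Rv, rifampicin-resistant and XDR-1 isolates. Plates incubated 2–3 weeks at 37 °C in a CO2 incubator. MIC read visually as absence of growth turbidity. Rifampicin and linezolid served as reference drugs.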

Staphylococcus aureus [5] = experiment: Antibacterial activity against Staphylococcus aureus MTCC 96 assessed as growth inhibition after 24 hrs by agar dilution method; assay type: functional; conditions: MTCC 96, 24 h
Staphylococcus [6] = experiment: Antibacterial activity against 16-membered ring macrolide- lincosamide-streptogramin B-resistant Staphylococcus MTCC 2940 assessed as growth inhibition after 24 hrs by agar dilution method; assay type: functional; conditions: MTCC 2940, 24 h
Bacillus subtilis [7] = experiment: Antibacterial activity against Bacillus subtilis MTCC 121 assessed as growth inhibition after 24 hrs by agar dilution method; assay type: functional; conditions: MTCC 121, 24 h
Micrococcus luteus [8] = experiment: Antibacterial activity against Micrococcus luteus MTCC 2470 assessed as growth inhibition after 24 hrs by agar dilution method; assay type: functional; conditions: MTCC 2470, 24 h
[9] = system: Mycobacterium tuberculosis; experiment: Antitubercular activity against Mycobacterium tuberculosis XDR-1 assessed as growth inhibition after 2 to 3 weeks by broth microdilution method; assay type: functional; summary of the method: as §2
Escherichia coli = experiment: Antibacterial activity against Escherichia coli MTCC 739 assessed as growth inhibition after 24 hrs by agar dilution method; assay type: functional; conditions: MTCC 739, 24 h
Pseudomonas aeruginosa = experiment: Antibacterial activity against Pseudomonas aeruginosa MTCC 2453 assessed as growth inhibition after 24 hrs by agar dilution method; assay type: functional; conditions: MTCC 2453, 24 h
Staphylococcus [10] = experiment: Antibacterial activity against 16-membered ring macrolide- lincosamide-streptogramin B-resistant Staphylococcus MTCC 2940 assessed as growth inhibition at 20 ug/mL after 24 hrs; assay type: functional; conditions: MTCC 2940, 24 h, read-out: IZ
Micrococcus luteus [11] = experiment: Antibacterial activity against Micrococcus luteus MTCC 2470 assessed as growth inhibition at 20 ug/mL after 24 hrs; assay type: functional; conditions: MTCC 2470, 24 h, read-out: IZ
Staphylococcus aureus [12] = experiment: Antibacterial activity against Staphylococcus aureus MTCC 96 assessed as growth inhibition at 20 ug/mL after 24 hrs; assay type: functional; conditions: MTCC 96, 24 h, read-out: IZ
Bacillus subtilis [13] = experiment: Antibacterial activity against Bacillus subtilis MTCC 121 assessed as growth inhibition at 20 ug/mL after 24 hrs; assay type: functional; conditions: MTCC 121, 24 h, read-out: IZ
Bacillus subtilis [14] = experiment: Antibacterial activity against Bacillus subtilis MTCC 121 assessed as growth inhibition at 20 mg/mL after 24 hrs; assay type: functional; conditions: MTCC 121, 24 h, read-out: IZ
Staphylococcus [15] = experiment: Antibacterial activity against 16-membered ring macrolide- lincosamide-streptogramin B-resistant Staphylococcus MTCC 2940 assessed as growth inhibition at 20 mg/mL after 24 hrs; assay type: functional; conditions: MTCC 2940, 24 h, read-out: IZ

| Structure (SMILES) | IC50 [1] [µM] | Selectivity Index [2] | inhibition at 24 h, 40 ug/mL [3] [%] | MIC [4] [µg/mL] | MIC (Staphylococcus aureus [5]) [µg/mL] | MIC (Staphylococcus [6]) [µg/mL] | MIC (Bacillus subtilis [7]) [µg/mL] | MIC (Micrococcus luteus [8]) [µg/mL] | MIC [9] [µg/mL] | MIC (Escherichia coli) [µg/mL] | MIC (Pseudomonas aeruginosa) [µg/mL] | zone of inhibition at 20 µg/mL (Staphylococcus [10]) [mm] | zone of inhibition at 20 µg/mL (Micrococcus luteus [11]) [mm] | zone of inhibition at 20 µg/mL (Staphylococcus aureus [12]) [mm] | zone of inhibition at 20 µg/mL (Bacillus subtilis [13]) [mm] | zone of inhibition at 20000 µg/mL (Bacillus subtilis [14]) [mm] | zone of inhibition at 20000 µg/mL (Staphylococcus [15]) [mm] |
| --- | --- | --- | --- | --- | --- | --- | --- | --- | --- | --- | --- | --- | --- | --- | --- | --- | --- |
| Cc1c(CN2CCN(c3ccc(N4C[C@H](Cn5cc(-c6ccccn6)nn5)OC4=O)cc3F)CC2)cc(-c2ccc(F)cc2F)n1-c1cc(F)ccc1Br | > 40 | >10 | 43.9 | – | – | – | – | – | – | – | – | – | – | – | – | – | – |
| Cc1c(CN2CCN(c3ccc(N4C[C@H](Cn5cc(-c6ccccc6)nn5)OC4=O)cc3F)CC2)cc(-c2ccc(Cl)c(F)c2)n1-c1ccc(OC(F)(F)F)cc1 | – | – | – | > 16 | > 40 | > 40 | > 40 | 8 (≈ 9.95 µM) | > 16 | > 40 | > 40 | – | – | – | – | – | – |
| Cc1ccccc1-c1cc(CN2CCN(c3ccc(N4C[C@H](Cn5cc(-c6ccccn6)nn5)OC4=O)cc3F)CC2)c(C)n1-c1ccc(F)c(F)c1 | > 40 | >10 | 40 | 4 (≈ 5.56 µM) | > 30 | 5 (≈ 6.96 µM) | 12 (≈ 16.7 µM) | > 30 | 16 (≈ 22.3 µM) | > 40 | > 40 | – | – | – | – | – | – |
| CC(=O)NC[C@H]1CN(c2ccc(N3CCN(Cc4cc(-c5ccc(C(C)C)cc5)n(-c5ccc(F)cc5F)c4C)CC3)c(F)c2)C(=O)O1 | > 40 | >10 | 40.2 | 4 (≈ 6.06 µM) | 2 (≈ 3.03 µM) | 6 (≈ 9.09 µM) | 1.5 (≈ 2.27 µM) | 3 (≈ 4.55 µM) | 16 (≈ 24.3 µM) | > 40 | > 40 | 15 | 18 | 16 | 12 | – | – |
| Cc1c(CN2CCN(c3ccc(N4C[C@H](Cn5cc(-c6ccccn6)nn5)OC4=O)cc3F)CC2)cc(-c2ccc(F)cc2F)n1-c1ccc(F)cc1 | > 40 | >10 | 31.9 | 4 (≈ 5.53 µM) | 0.5 (≈ 0.692 µM) | 6 (≈ 8.3 µM) | 1 (≈ 1.38 µM) | 3 (≈ 4.15 µM) | 16 (≈ 22.1 µM) | > 40 | > 40 | 40 | 36 | 39 | 24 | – | – |
| Cc1ccc(-c2cc(CN3CCN(c4ccc(N5C[C@H](Cn6cc(-c7ccccc7)nn6)OC5=O)cc4F)CC3)c(C)n2-c2ccc(Cl)c(Cl)c2)cc1 | – | – | – | > 16 | 8 (≈ 10.7 µM) | 9 (≈ 12 µM) | 2.5 (≈ 3.33 µM) | 0.5 (≈ 0.666 µM) | > 16 | > 40 | > 40 | 19 | 17 | 21 | 14 | – | – |
| Cc1c(CN2CCN(c3ccc(N4C[C@H](Cn5cc(-c6ccccn6)nn5)OC4=O)cc3F)CC2)cc(-c2ccc(Cl)c(F)c2)n1-c1ccc(OC(F)(F)F)cc1 | > 40 | >10 | 37.7 | 4 (≈ 4.97 µM) | > 30 | 9 (≈ 11.2 µM) | 16 (≈ 19.9 µM) | 8 (≈ 9.94 µM) | > 16 | > 40 | > 40 | – | – | – | – | – | – |
| CC(=O)NC[C@H]1CN(c2ccc(N3CCN(Cc4cc(-c5ccccc5C)n(-c5ccc(F)cc5)c4C)CC3)c(F)c2)C(=O)O1 | – | – | – | – | 1.5 (≈ 2.44 µM) | 5 (≈ 8.15 µM) | 3 (≈ 4.89 µM) | 1.5 (≈ 2.44 µM) | – | > 40 | > 40 | – | – | – | – | – | – |
| Cc1ccccc1-c1cc(CN2CCN(c3ccc(N4C[C@H](Cn5cc(-c6cncn6C)nn5)OC4=O)cc3F)CC2)c(C)n1-c1ccc(F)cc1 | > 40 | >10 | 49.3 | 2 (≈ 2.84 µM) | 10 (≈ 14.2 µM) | > 30 | > 30 | > 30 | 8 (≈ 11.4 µM) | > 40 | > 40 | – | – | – | – | – | – |
| CO[C@H]1/C=C/O[C@@]2(C)Oc3c(C)c(O)c4c(O)c(c(/C=N/N5CCN(C)CC5)c(O)c4c3C2=O)NC(=O)/C(C)=C\C=C\[C@H](C)[C@H](O)[C@@H](C)[C@@H](O)[C@@H](C)[C@H](OC(C)=O)[C@@H]1C [RIFAMPIN] | – | – | – | 0.2 (≈ 0.243 µM) | – | – | – | – | 2 (≈ 2.43 µM) | – | – | – | – | – | – | – | – |
| Cc1ccc(-c2cc(CN3CCN(c4ccc(N5C[C@H](Cn6cc(-c7ccccn7)nn6)OC5=O)cc4F)CC3)c(C)n2-c2ccc(Cl)c(Cl)c2)cc1 | – | – | – | 4 (≈ 5.32 µM) | 8 (≈ 10.6 µM) | > 40 | 1 (≈ 1.33 µM) | 2.5 (≈ 3.33 µM) | 16 (≈ 21.3 µM) | > 40 | > 40 | – | – | – | – | – | – |
| Cc1c(CN2CCN(c3ccc(N4C[C@H](Cn5cc(-c6ccccc6)nn5)OC4=O)cc3F)CC2)cc(-c2cccc(Cl)c2)n1-c1ccccc1F | – | – | – | > 16 | > 40 | 10 (≈ 13.9 µM) | > 40 | 8 (≈ 11.1 µM) | > 16 | > 40 | > 40 | – | – | – | – | – | – |
| Cc1cccc(-c2cn(C[C@H]3CN(c4ccc(N5CCN(Cc6cc(-c7ccccc7C)n(-c7ccc(F)cc7)c6C)CC5)c(F)c4)C(=O)O3)nn2)c1 | – | – | – | > 16 | > 40 | > 40 | 9 (≈ 12.6 µM) | > 40 | > 16 | > 40 | > 40 | – | – | – | – | – | – |
| CC(=O)NC[C@H]1CN(c2ccc(N3CCN(Cc4cc(-c5cccc(Cl)c5)n(-c5ccccc5F)c4C)CC3)c(F)c2)C(=O)O1 | – | – | – | 8 (≈ 12.6 µM) | 0.5 (≈ 0.788 µM) | 2 (≈ 3.15 µM) | 1.5 (≈ 2.37 µM) | 1.5 (≈ 2.37 µM) | > 16 | > 40 | > 40 | 23 | 27 | 18 | 18 | – | – |
| CC(=O)NC[C@H]1CN(c2ccc(N3CCOCC3)c(F)c2)C(=O)O1 [LINEZOLID] | – | – | – | 1 (≈ 2.96 µM) | 1.5 (≈ 4.45 µM) | 0.5 (≈ 1.48 µM) | 0.5 (≈ 1.48 µM) | 1 (≈ 2.96 µM) | 4 (≈ 11.9 µM) | – | – | – | – | – | – | 20 | 18 |
| Cc1c(CN2CCN(c3ccc(N4C[C@H](Cn5cc(-c6cncn6C)nn5)OC4=O)cc3F)CC2)cc(-c2ccc(F)cc2F)n1-c1ccc(F)cc1 | – | – | – | > 6.25 | 16 (≈ 22 µM) | > 30 | > 30 | > 30 | 16 (≈ 22 µM) | > 40 | > 40 | – | – | – | – | – | – |
| CC(=O)NC[C@H]1CN(c2ccc(N3CCN(Cc4cc(-c5ccc(F)cc5F)n(-c5cc(F)ccc5Br)c4C)CC3)c(F)c2)C(=O)O1 | – | – | – | 8 (≈ 11.2 µM) | 3 (≈ 4.2 µM) | 5 (≈ 7 µM) | 2.5 (≈ 3.5 µM) | 5 (≈ 7 µM) | > 16 | > 40 | > 40 | 18 | 19 | 20 | 14 | – | – |
| Cc1c(CN2CCN(c3ccc(N4C[C@H](Cn5cc(-c6cncn6C)nn5)OC4=O)cc3F)CC2)cc(-c2ccc(C(C)C)cc2)n1-c1ccc(F)cc1F | > 40 | >10 | 44.7 | 4 (≈ 5.33 µM) | 8 (≈ 10.7 µM) | > 30 | > 30 | > 30 | 4 (≈ 5.33 µM) | > 40 | > 40 | – | – | – | – | – | – |
| Cc1c(CN2CCN(c3ccc(N4C[C@H](Cn5cc(-c6ccccc6)nn5)OC4=O)cc3F)CC2)cc(-c2ccc(F)cc2F)n1-c1cc(F)ccc1Br | – | – | – | > 16 | – | – | – | – | > 16 | – | – | – | – | – | – | – | – |
| Cc1ccccc1-c1cc(CN2CCN(c3ccc(N4C[C@H](Cn5cc(-c6cncn6C)nn5)OC4=O)cc3F)CC2)c(C)n1-c1ccc(F)c(F)c1 | – | – | – | > 6.25 | 10 (≈ 13.9 µM) | > 30 | > 30 | 10 (≈ 13.9 µM) | > 16 | > 40 | > 40 | – | – | – | – | – | – |
